Test [1] can be described thus: DPPH radical scavenging assay. The note with it: 20 to 250 μM drug, 200 μM DPPH, methanol, 30 °C, 25 min; Figure 2. An outline of the steps: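 Test compound in methanol as 20–250 μM solutions (before mixing), combined 1:1 with 200 μM methanolic DPPH. Plate shaken at 30 °C for 25 min. Controls were methanol plus DPPH, with methanol alone as background and ascorbic acid as standard. Absorbance read at 517 nm. % scavenging = (A control − A sample)/A control × 100.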

For test [2], the target named is rD2L receptor (Rattus norvegicus, UniProt P61169). As to conditions: read-out: Ki (nM), rD2L [3H]spiroperidol; HEK-293 cells; from previous ref 44; cited from earlier work.
Sequence of rD2L receptor (P61169 whole entry): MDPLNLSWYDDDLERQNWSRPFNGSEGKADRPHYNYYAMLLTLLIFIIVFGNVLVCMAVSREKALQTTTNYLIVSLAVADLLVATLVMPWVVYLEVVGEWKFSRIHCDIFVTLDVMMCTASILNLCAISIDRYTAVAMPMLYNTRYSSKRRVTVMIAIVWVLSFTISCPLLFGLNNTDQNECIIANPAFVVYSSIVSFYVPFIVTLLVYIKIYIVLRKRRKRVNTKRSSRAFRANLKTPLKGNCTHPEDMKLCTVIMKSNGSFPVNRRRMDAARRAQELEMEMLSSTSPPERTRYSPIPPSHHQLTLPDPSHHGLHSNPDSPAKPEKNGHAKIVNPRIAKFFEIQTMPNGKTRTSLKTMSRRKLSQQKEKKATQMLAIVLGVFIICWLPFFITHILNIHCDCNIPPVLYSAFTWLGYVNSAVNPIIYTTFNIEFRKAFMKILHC
Test [3] relates to 6-OHDA lesioned rats. The test can be described thus: In vivo rotational experiment with 6-OHDA unilaterally lesioned rats. On the set-up: species or system rat. As to conditions: for rotational activity in 6-OHDA lesioned rats / duration of rotation / total number of rotations: i.p. Put shortly:
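Rats (290–320 g) with a unilateral 6-OHDA lesion of the left medial forebrain bundle. Lesion confirmed by apomorphine challenges, including 0.05 mg/kg at 21 days post-lesion with contralateral rotations counted for 30 min. Test compound given i.p. at 5 or 10 μmol/kg; controls were vehicle and apomorphine reference. Contralateral (clockwise) rotations counted in harnessed rotometry chambers from dosing, in 30-min bins, over 7–12 h.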

The target in test [4] is rD3 receptor (Rattus norvegicus, UniProt P19020). As to conditions: read-out: Ki (nM), rD3 [3H]spiroperidol; HEK-293 cells; from previous ref 44; cited from earlier work.
Sequence of rD3 receptor (P19020 whole entry): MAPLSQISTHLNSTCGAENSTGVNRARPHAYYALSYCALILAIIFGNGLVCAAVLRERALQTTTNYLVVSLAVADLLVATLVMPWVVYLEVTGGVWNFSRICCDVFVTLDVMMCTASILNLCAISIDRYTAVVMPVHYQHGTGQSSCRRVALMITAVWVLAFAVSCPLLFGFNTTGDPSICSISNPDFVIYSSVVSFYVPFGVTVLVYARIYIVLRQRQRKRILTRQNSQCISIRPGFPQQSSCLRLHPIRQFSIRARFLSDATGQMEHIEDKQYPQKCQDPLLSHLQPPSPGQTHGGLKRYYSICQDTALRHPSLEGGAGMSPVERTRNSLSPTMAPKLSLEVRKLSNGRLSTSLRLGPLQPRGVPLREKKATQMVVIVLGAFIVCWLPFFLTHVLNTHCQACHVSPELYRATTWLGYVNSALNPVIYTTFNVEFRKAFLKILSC
Test [5] has as its system reserpine-treated rats. The test can be described thus: Reversal of reserpine-induced hypolocomotion in rats. The format is in vivo, rat. As to conditions: for reversal of akinesia (locomotor activity) in reserpine-treated rats: i.p., in DI water, 18 h after reserpine 5 mg/kg s.c. Put shortly: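 Male Sprague–Dawley rats (220–225 g) anaesthetised with isoflurane and given reserpine 5.0 mg/kg s.c. (acetic acid diluted in 5.5% glucose) or saline 18 h beforehand. After 1 h chamber acclimatisation, test compound (in water) given i.p. at 5 μmol/kg; reference agonist given s.c. Horizontal activity counted from infrared beam breaks for 6 h in 30-min bins. n = 4; mean ± SEM; one-way ANOVA with Dunnett vs saline controls.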

In test [6] the target is T1, hD3 receptor (Homo sapiens, UniProt P35462). The note with it: GTPγS, compared with Emax of DA; cited from earlier work.
T1 sequence (P35462 whole entry): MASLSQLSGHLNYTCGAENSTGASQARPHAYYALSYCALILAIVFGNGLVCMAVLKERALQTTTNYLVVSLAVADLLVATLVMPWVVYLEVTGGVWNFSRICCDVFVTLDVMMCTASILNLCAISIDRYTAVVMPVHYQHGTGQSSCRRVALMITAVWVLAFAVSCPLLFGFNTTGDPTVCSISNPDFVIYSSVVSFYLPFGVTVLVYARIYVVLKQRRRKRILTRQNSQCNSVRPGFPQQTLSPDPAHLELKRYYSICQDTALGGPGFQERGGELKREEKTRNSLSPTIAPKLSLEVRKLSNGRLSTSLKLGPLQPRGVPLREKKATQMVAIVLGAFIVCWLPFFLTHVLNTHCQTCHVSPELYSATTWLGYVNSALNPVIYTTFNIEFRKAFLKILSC
For test [7], the target named is T2, hD2 receptor (Homo sapiens, UniProt P14416). The note with it: GTPγS, compared with Emax of DA; cited from earlier work.
T2 sequence (P14416 whole entry): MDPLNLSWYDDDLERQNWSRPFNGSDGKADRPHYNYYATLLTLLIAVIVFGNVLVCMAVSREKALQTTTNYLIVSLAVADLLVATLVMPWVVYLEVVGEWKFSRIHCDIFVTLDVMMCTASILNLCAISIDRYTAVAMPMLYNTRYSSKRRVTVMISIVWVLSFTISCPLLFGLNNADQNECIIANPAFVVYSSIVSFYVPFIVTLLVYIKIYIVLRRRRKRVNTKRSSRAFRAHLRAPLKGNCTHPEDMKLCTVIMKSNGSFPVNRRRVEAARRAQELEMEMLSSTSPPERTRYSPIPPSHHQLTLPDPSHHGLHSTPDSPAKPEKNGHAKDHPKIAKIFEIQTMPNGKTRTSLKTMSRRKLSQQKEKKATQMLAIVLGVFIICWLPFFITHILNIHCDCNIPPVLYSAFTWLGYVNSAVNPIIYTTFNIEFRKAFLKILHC
Test [8] has as its system MN9D cells. The test can be described thus: Neuroprotection against MPP+ toxicity in dopaminergic MN9D cells. As to conditions: 1 h pretreatment, then cotreatment with 100 μM MPP+ for 24 h; MTT. The format is cell-based, mouse. An outline of the steps: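 MN9D cells (mouse mesencephalic neuron × N18TG2 hybridoma) grown on poly-L-lysine in high-glucose DMEM with 10% serum and penicillin/streptomycin, 37 °C, 5% CO2. Seeded at 1 × 10^4 cells/well and equilibrated 40 h. Pretreated 1 h with test compound (0.001–20 μM; DMSO stock), then MPP+ added to 100 μM final for 24 h; controls 0.01% DMSO. MTT (0.5 mg/mL final) 3 h; formazan dissolved in DMSO/methanol 1:1; A570 minus A690. Three independent experiments, 4–6 replicates, mean ± SD; one-way ANOVA with Tukey vs MPP+.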

The target in test [9] is T1, hD3 receptor. The test can be described thus: Stimulation of [35S]GTPγS binding to hD3 receptors expressed in CHO cells. The class given is biochemical. As to conditions: for agonist type at D3 receptor: GTPγS, compared with Emax of DA.
In test [10] the target is T2, hD2 receptor. The test can be described thus: Stimulation of [35S]GTPγS binding to hD2 receptors expressed in CHO cells. The class given is biochemical. As to conditions: compared with Emax of DA.

Read-outs that look alike come from different tables or passages of the source.

As for `CCCN(CCN1CCN(c2ccc(-c3cccc(O)c3)cc2)CC1)[C@H]1CCc2c(O)cccc2C1` [(−)-11, (S)-6-((2-(4-(3′-Hydroxybiphenyl-4-yl)piperazin-1-yl)ethyl)-(propyl)amino)-5,6,7,8-tetrahydronaphthalen-1-ol], the “DPPH radical scavenging (antioxidant) activity” value (shortened to “DPPH radical scavenging”) in test [1] is reported as “less antioxidant activity in this assay than (−)-9b”.
Turning to `CCCN(CCN1CCN(c2ccc(-c3ccccc3)cc2)CC1)[C@H]1CCc2nc(N)sc2C1` [Compound 1a, (−)-N6-(2-(4-(Biphenyl-4-yl)piperazin-1-yl)-ethyl)-N6-propyl-4,5,6,7-tetrahydrobenzo[d]thiazole-2,6-diamine], the values for the Ki in test [2] and in [4] were 186 ± 34 nM and 2.1 ± 0.34 nM, respectively. Further, the “rotational activity in 6-OHDA lesioned rats” value (shortened to “rotational activity”) in test [3] is given as “failed to show any in vivo activity”. For the same molecule, the “reversal of akinesia (locomotor activity) in reserpine-treated rats” value in [5] (5 μmol/kg) is reported as “failed to produce any significant effect in reversing akinesia”. In [5] (dissolved in 10% beta-hydroxy cyclodextrin solution, 5 μmol/kg i.p.), the “reversal of akinesia in reserpine-treated rats” value was “more effective”. In addition, in test [6], the “agonist type at D3 receptor” value was “full agonist”. For the same molecule, in test [7], the “agonist type at D2 receptor” value is on record as “full agonist”. Moreover, the “protection of MN9D cells from MPP+ induced toxicity” value (“protection of MN9D cells” for short) in test [8] is given as “able to protect the MN9D cells in a dose-dependent manner”.
Regarding `CCCN(CCN1CCN(c2ccc(-c3cccc(OC)c3)cc2)CC1)[C@H]1CCc2nc(N)sc2C1` [Compound (−)-8b, (S)-N6-(2-(4-(3′-Methoxybiphenyl-4-yl)piperazin-1-yl)ethyl)-N6-propyl-4,5,6,7-tetrahydrobenzo[d]thiazole-2,6-diamine], in test [3] (5 μmol/kg), the duration of rotation entry is reported as “more than 7 h” and the “total number of rotations” value was determined as 3333 rotations. In addition, in test [3] (10 μmol/kg), the duration of rotation entry was “more than 10 h” and the “total number of rotations” value is 5866 rotations. Further, in [3], the “rotational activity” value is “produced potent rotational activity in a dose-dependent manner”. Further, the “less potent at D3 receptor in comparison to 1a” value in test [9] (GTPγS EC50) is on record as 2 fold. The “agonist type at D3 receptor” value in test [9] is on record as “partial agonist”. In addition, the “reversal of akinesia (locomotor activity) in reserpine-treated rats” value in test [5] (5 μmol/kg) is listed as “highly efficacious in reversing akinesia”. Also, in test [10], the “agonist type at D2 receptor” value is recorded as “full agonist”. In addition, the “protection of MN9D cells” value in test [8] was “did not show any neuroprotection”.
`CCCN(CCN1CCN(c2ccc(-c3cccc(O)c3)cc2)CC1)[C@H]1CCc2nc(N)sc2C1` [Compound (−)-9b, (S)-4′-(4-(2-((2-Amino-4,5,6,7-tetrahydrobenzo[d]thiazol-6-yl)(propyl)amino)ethyl)piperazin-1-yl)biphenyl-3-ol]: in [3] (5 μmol/kg), the duration of rotation entry is reported as “more than 7 h” and the “total number of rotations” value was 1839 rotations. Moreover, in test [3] (10 μmol/kg), the duration of rotation result is “more than 10 h” and the “total number of rotations” value is 2653 rotations. For the same molecule, in test [3], the “rotational activity” value was “produced potent rotational activity in a dose-dependent manner”. Also, the “increase in D3 functional potency in comparison to 1a” value in [9] (GTPγS EC50) is recorded as 15 fold. In addition, in test [9] (GTPγS EC50 ratio), the “increase in functional selectivity (D2/D3) in comparison to 1a” value came out at 7 fold. For the same molecule, in test [9], the “agonist type at D3 receptor” value was “full agonist”. The “reversal of akinesia (locomotor activity) in reserpine-treated rats” value in test [5] (5 μmol/kg) is recorded as “highly efficacious in reversing akinesia”. Moreover, the “agonist type at D2 receptor” value in test [10] is “full agonist”. In addition, in [8], the “protection of MN9D cells” value is reported as “able to protect the MN9D cells in a dose-dependent manner”.
As to `CN1CCc2cccc3c2[C@H]1Cc1ccc(O)c(O)c1-3` [apomorphine, reference compound], the average contralateral rotation in [3] (apomorphine 0.05 mg/kg, 21 days postlesion, recorded for 30 min) is on record as > 250.
As to `O=C1O[C@H]([C@@H](O)CO)C(O)=C1O` [ascorbic acid], the “DPPH radical scavenging” value in [1] was “inhibited DPPH radical activity dose dependently”.
For `CCCN(CCC)CCc1cccc2c1CC(=O)N2` [ropinirole, Ropinirole, reference compound], the “duration of action in 6-OHDA lesioned rats” value in test [3] (10 μmol/kg) is “much shorter duration of action”. In addition, the “duration of action in reserpine-treated rats” value in [5] (5 μmol/kg, s.c., compared to the test compounds) is reported as “much shorter duration of action”. The “DPPH radical scavenging” value in [1] is given as “poor activity”.

The Ki is a measure of affinity in units of concentration, obtained from inhibition or displacement.

Source of the values: article PMC3983390 (Journal of medicinal chemistry, 2014).
